# “And” between values parts separate entries of the source, which are not always exact repeats. Identical values can stand only once.
# Assays:
# [1] = Tissue biodistribution and regional brain uptake in rats; format: in vivo, male Sprague-Dawley rats; details: for Blood uptake: i.v., mean ± SD, n=4 rats
# [2] = Ex vivo autoradiography of rat brain; format: in vivo, male Sprague-Dawley rat; details: rat sacrificed 1 h p.i., 1 mm coronal sections
# In short: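 A single mature male Sprague-Dawley rat received ∼500 μCi of the 18F-labelled test compound by tail-vein injection under isoflurane/oxygen anaesthesia. The rat recovered and was euthanised 1 h later. The brain was taken out quickly and set in a metal brain matrix with 1 mm slots. A 1.0 mm slice through the striatum was imaged by flatbed scanner and by electronic autoradiography.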
# [3] = 5 min p.i., rat brain dissection
substance,measurement,setting,value
(-)-trans-2-Hydroxy-3-(4-(4-[^18F]fluorobenzoyl)piperidino)tetralin [(-)-[^18F]9e],Bone uptake,[1]; 5 min p.i.,0.334 ± 0.047 %ID/g
same,Brain uptake,[1]; 5 min p.i.,0.823 ± 0.091 %ID/g
same,Fat uptake,[1]; 5 min p.i.,0.132 ± 0.095 %ID/g
same,Heart uptake,[1]; 5 min p.i.,0.321 ± 0.027 %ID/g
same,Kidney uptake,[1]; 5 min p.i.,2.02 %ID/g and 2.018 ± 0.448 %ID/g
same,Muscle uptake,[1]; 5 min p.i.,0.091 ± 0.018 %ID/g
same,Blood uptake,[1]; 5 min p.i.,0.073 ± 0.010 %ID/g
same,Initial uptake in cerebellum,[1]; [3],0.743 %ID/g
same,Initial uptake in cortex,[1]; [3],0.911 %ID/g
same,Initial uptake in hippocampus,[1]; [3],0.837 %ID/g
same,Initial uptake in striatum,[1]; [3],0.911 %ID/g
same,Bone uptake,[1]; 30 min p.i.,0.157 ± 0.004 %ID/g
same,Brain uptake,[1]; 30 min p.i.,0.226 ± 0.014 %ID/g
same,Fat uptake,[1]; 30 min p.i.,0.207 ± 0.018 %ID/g
same,Heart uptake,[1]; 30 min p.i.,0.109 ± 0.014 %ID/g
same,Kidney uptake,[1]; 30 min p.i.,1.896 ± 0.333 %ID/g
same,Lung uptake,[1]; 30 min p.i.,0.481 ± 0.088 %ID/g
same,Muscle uptake,[1]; 30 min p.i.,0.080 ± 0.008 %ID/g
same,Blood uptake,[1]; 30 min p.i.,0.037 ± 0.002 %ID/g
same,Bone uptake,[1]; 1 h p.i.,0.148 ± 0.015 %ID/g
same,Brain uptake,[1]; 1 h p.i.,0.124 ± 0.013 %ID/g
same,Fat uptake,[1]; 1 h p.i.,0.241 ± 0.021 %ID/g
same,Heart uptake,[1]; 1 h p.i.,0.066 ± 0.008 %ID/g
same,Kidney uptake,[1]; 1 h p.i.,1.298 ± 0.372 %ID/g
same,Lung uptake,[1]; 1 h p.i.,0.327 ± 0.022 %ID/g
same,Muscle uptake,[1]; 1 h p.i.,0.056 ± 0.010 %ID/g
same,Blood uptake,[1]; 1 h p.i.,0.029 ± 0.005 %ID/g
same,Bone uptake,[1]; 2 h p.i.,0.138 ± 0.006 %ID/g
same,Brain uptake,[1]; 2 h p.i.,0.095 ± 0.016 %ID/g
same,Fat uptake,[1]; 2 h p.i.,0.249 ± 0.036 %ID/g
same,Heart uptake,[1]; 2 h p.i.,0.047 ± 0.009 %ID/g
same,Kidney uptake,[1]; 2 h p.i.,1.339 ± 0.160 %ID/g
same,Lung uptake,[1]; 2 h p.i.,0.199 ± 0.032 %ID/g
same,Muscle uptake,[1]; 2 h p.i.,0.035 ± 0.007 %ID/g
same,Blood uptake,[1]; 2 h p.i.,0.020 ± 0.002 %ID/g
same,accumulation in the cortex (autoradiogram),[2],moderate accumulation
same,accumulation in the striatum (autoradiogram),[2],high accumulation

# From publication PMC2765529 (Journal of medicinal chemistry, 2009)
